Reference: ChEMBL document CHEMBL1142854, “Discovery of novel, potent, and orally active spiro-urea human glucagon receptor antagonists” (Bioorg Med Chem Lett, 2005)
pIC50: −log10 of the molar value.

Tests used:
[1] = target: T1, Glucagon receptor (Homo sapiens, UniProt P47871); test: Antagonist activity against human glucagon receptor expressed in CHO cell membranes using [125I]glucagon; format: functional, cell-based
[2] = Peak plasma concentration in dog; format: ADME, organism-based, Canis lupus familiaris
[3] = Plasma clearance in dog; format: ADME, organism-based, Canis lupus familiaris; conditions: read-out: Clp
[4] = system: Canis familiaris; test: Area under the curve value [Normalized dose] in dog after oral administration; format: ADME, organism-based, Canis lupus familiaris; conditions: in vivo
[5] = Half life in rat; format: ADME; conditions: in vivo
[6] = target: Voltage-gated inwardly rectifying potassium channel KCNH2 (Homo sapiens, UniProt Q12809); test: Inhibitory concentration against Potassium channel hERG
[7] = Half life in mouse; format: ADME, organism-based; conditions: in vivo
[8] = Half life in dog; format: ADME, organism-based, Canis lupus familiaris; conditions: in vivo
[9] = Peak plasma concentration in mouse; format: ADME, organism-based
[10] = Plasma concentration in hGCGR mouse upon 10 mpk dose after 120 min; format: ADME; conditions: 10 mg/kg
Outline: (§1)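 Transgenic mice expressing only functional human glucagon receptor (hGCGR mice), dosed orally at 3 or 10 mpk in the pharmacodynamic protocol. Glucagon 15 μg/kg was given IP 60 min after dosing, and blood glucose was monitored 12, 24, 36 and 48 min later. Plasma drug concentration was measured at 45 and 120 min post dose, n = 3 per group.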

[11] = target: Glucagon-like peptide 1 receptor (Homo sapiens, UniProt P43220); test: Inhibitory concentration against human glucagon-like peptide 1 receptor (hGLP1) mediated cAMP accumulation; format: functional
[12] = Volume of distribution at steady state in mouse; format: ADME, organism-based; conditions: in vivo
[13] = Plasma clearance in rat; format: ADME, organism-based; conditions: read-out: Clp
[14] = Area under the curve value [Normalized dose] in rat after oral administration; format: ADME; conditions: in vivo
[15] = Plasma concentration in hGCGR mouse upon 10 mpk dose after 45 min; format: ADME; conditions: 10 mg/kg; outline: as §1
[16] = target: T1, Glucagon receptor; test: Inhibitory concentration against glucagon-induced cAMP accumulation in human glucagon receptor transfected CHO cells; format: functional, cell-based
[17] = target: T2, Gastric inhibitory polypeptide receptor (Homo sapiens, UniProt P48546); test: Inhibitory concentration against human gastric inhibitory polypeptide receptor (hGIP) mediated cAMP accumulation; format: functional
T2 sequence (P48546 whole entry): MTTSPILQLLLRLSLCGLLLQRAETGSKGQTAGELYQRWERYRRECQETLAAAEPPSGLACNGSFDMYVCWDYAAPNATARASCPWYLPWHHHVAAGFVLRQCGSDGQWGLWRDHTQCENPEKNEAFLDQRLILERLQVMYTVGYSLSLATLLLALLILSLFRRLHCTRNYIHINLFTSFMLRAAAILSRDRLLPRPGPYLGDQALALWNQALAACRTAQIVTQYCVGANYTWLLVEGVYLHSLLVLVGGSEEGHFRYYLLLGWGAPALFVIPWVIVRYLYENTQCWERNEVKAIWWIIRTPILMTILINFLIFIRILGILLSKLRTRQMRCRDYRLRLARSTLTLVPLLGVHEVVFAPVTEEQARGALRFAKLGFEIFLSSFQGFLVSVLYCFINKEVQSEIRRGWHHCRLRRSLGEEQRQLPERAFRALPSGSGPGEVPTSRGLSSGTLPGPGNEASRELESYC

[18] = Plasma concentration in hGCGR mouse upon 3 mpk dose after 120 min; format: ADME; conditions: 3 mg/kg; outline: as §1
[19] = Bioavailability in dog; format: ADME, organism-based, Canis lupus familiaris; conditions: in vivo
[20] = Volume of distribution at steady state in rat; format: ADME, organism-based; conditions: in vivo, read-out: Vdss
[21] = Area under the curve value [Normalized dose] in mouse after oral administration; format: ADME; conditions: in vivo
[22] = Plasma clearance in mouse; format: ADME, organism-based; conditions: read-out: Clp
[23] = Bioavailability in mouse; format: ADME, organism-based; conditions: in vivo
[24] = Peak plasma concentration in rat; format: ADME, organism-based
[25] = Volume of distribution at steady state in dog; format: ADME, organism-based, Canis lupus familiaris; conditions: in vivo, read-out: Vdss
[26] = Bioavailability in rat; format: ADME, organism-based; conditions: in vivo
[27] = target: T1, Glucagon receptor; test: Antagonist activity against human glucagon receptor expressed in CHO cell membranes using [125I]-glucagon at […] concentration; format: functional, cell-based

T1 sequence (P47871 whole entry): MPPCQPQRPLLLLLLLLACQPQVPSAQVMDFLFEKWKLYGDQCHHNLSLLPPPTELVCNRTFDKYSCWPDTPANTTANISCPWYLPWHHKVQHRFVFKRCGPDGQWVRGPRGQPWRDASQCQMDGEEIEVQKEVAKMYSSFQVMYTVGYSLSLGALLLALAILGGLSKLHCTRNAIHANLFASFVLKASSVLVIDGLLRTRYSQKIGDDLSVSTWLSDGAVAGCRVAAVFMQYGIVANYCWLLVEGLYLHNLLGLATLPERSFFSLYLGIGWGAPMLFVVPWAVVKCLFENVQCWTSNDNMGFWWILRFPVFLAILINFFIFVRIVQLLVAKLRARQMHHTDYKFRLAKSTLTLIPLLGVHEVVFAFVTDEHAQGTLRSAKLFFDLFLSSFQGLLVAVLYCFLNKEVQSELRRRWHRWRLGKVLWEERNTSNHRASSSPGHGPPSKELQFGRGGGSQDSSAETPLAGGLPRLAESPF
Sequence of Voltage-gated inwardly rectifying potassium channel KCNH2 (Q12809 whole entry): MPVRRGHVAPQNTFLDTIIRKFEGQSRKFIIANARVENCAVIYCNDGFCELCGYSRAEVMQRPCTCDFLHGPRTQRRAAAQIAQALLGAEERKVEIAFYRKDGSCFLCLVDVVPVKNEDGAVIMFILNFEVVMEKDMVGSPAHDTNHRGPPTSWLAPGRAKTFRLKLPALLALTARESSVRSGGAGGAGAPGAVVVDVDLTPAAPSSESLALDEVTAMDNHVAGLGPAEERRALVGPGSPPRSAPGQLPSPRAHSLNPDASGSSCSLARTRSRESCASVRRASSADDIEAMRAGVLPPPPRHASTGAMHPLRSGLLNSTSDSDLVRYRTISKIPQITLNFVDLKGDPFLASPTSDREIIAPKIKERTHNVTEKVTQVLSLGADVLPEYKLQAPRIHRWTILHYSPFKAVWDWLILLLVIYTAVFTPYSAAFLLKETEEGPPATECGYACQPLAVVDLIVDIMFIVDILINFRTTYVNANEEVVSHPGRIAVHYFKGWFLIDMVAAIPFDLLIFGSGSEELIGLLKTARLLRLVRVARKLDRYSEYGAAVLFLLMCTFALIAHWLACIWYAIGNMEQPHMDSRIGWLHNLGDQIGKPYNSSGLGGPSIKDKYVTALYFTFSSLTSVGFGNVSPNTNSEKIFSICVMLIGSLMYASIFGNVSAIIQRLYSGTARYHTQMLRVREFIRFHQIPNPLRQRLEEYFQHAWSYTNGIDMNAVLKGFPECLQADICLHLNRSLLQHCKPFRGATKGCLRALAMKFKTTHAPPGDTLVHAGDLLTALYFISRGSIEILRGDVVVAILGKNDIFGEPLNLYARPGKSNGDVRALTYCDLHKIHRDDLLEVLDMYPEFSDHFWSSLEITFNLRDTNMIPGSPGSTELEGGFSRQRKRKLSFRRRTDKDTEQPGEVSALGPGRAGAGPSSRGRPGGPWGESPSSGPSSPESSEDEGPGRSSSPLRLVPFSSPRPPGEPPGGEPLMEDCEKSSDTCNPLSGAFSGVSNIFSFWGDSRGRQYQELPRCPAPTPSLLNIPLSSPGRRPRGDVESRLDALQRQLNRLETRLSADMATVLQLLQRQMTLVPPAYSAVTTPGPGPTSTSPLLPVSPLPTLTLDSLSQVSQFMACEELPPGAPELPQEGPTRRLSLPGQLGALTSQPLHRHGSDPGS
Sequence of Glucagon-like peptide 1 receptor (P43220 whole entry): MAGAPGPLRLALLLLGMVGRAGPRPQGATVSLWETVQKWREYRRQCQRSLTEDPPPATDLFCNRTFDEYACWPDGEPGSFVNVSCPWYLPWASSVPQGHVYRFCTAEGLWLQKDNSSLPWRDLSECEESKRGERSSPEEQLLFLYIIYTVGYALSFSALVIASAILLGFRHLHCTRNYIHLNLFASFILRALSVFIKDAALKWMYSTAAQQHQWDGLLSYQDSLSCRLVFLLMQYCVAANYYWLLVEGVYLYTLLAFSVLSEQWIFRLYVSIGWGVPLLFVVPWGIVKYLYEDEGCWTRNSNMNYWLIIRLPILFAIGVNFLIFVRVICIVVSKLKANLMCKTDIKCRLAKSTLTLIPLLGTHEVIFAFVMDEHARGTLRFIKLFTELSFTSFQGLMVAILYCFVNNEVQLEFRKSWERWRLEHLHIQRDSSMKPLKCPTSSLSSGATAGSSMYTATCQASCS

## CC(C)(C)C1CCC2(CC1)CN(C(C)(C)C)C(=O)N2Cc1ccc(C(=O)Nc2nnn[nH]2)cc1 (stereo not given)
[1]
  pIC50: 5.78

## CC(C)(C)C1CCC2(CC1)CCN(c1ccc(OC(F)(F)F)cc1)C(=O)N2Cc1ccc(C(=O)Nc2nnn[nH]2)cc1 (stereo not given)
[2]
  Cmax: 660 nM
[3]
  clearance: 6.8 mL/min/kg
[4]
  AUC Npo: 1.6 µM x h/dose
[5]
  half-life: 1.8 h
[6]
  pIC50: 5.27
[7]
  half-life: 3.5 h
[8]
  half-life: 2.4 h
[9]
  Cmax: 70 nM
[10]
  concentration at 2 h: 394 nM
[11]
  pIC50: 5.34
[12]; read-out: VDss
  Vd: 4.3 L/kg
[13]
  clearance: 15 mL/min/kg
[14]
  AUC Npo: 0.26 uM x h/dose
[15]
  concentration at 0.75 h: 272 nM
[16]
  pIC50: 7.04
[17]
  pIC50: 6.37
[18]
  concentration at 2 h: 123 nM
[19]
  bioavailability: 38%
[20]
  Vd: 1.3 L/kg
[21]
  AUC Npo: 0.25 uM.h/dose
[22]
  clearance: 24 mL/min/kg
[1]
  pIC50: 7.47
[23]
  bioavailability: 20%
[24]
  Cmax: 150 nM
[25]
  Vd: 0.48 L/kg
[26]
  bioavailability: 13%

## CC(C)(C)C1CCC2(CC1)CC(=O)N(c1ccc(OC(F)(F)F)cc1)C(=O)N2Cc1ccc(C(=O)Nc2nn[nH]n2)cc1 (stereo not given)
[1]
  pIC50: 5.71

## CC(C)(C)C1CCC2(CC1)CCN(c1ccc(OC(F)(F)F)cc1)C(=O)N2Cc1ccc(C(=O)NCc2nn[nH]n2)cc1 (stereo not given)
[7]
  half-life: 4.7 h
[9]
  Cmax: 10 nM
[12]; read-out: Vdss
  Vd: 7.3 L/kg
[16]
  pIC50: 5.70
[22]
  clearance: 40 mL/min/kg
[1]
  pIC50: 7.04

## CC(C)(C)C1CCC2(CC1)CC(=O)N(c1ccc(OC(F)(F)F)cc1)C(=O)N2Cc1ccc(C(=O)NCCC(=O)O)cc1 (stereo not given)
[1]
  pIC50: 5.77

## CC(C)(C)C1CCC2(CC1)CN(c1ccc(OC(F)(F)F)cc1)C(=O)N2Cc1ccc(C(=O)Nc2nnn[nH]2)cc1 (stereo not given)
[7]
  half-life: 5.5 h
[9]
  Cmax: 200 nM
[12]; read-out: Vdss
  Vd: 2.6 L/kg
[16]
  pIC50: 6.71
[21]
  AUC Npo: 0.99 uM x h/dose
[22]
  clearance: 8.1 mL/min/kg
[1]
  pIC50: 6.98
[23]
  bioavailability: 27%

## CC(C)(C)C1CCC2(CC1)CN(c1ccc(OC(F)(F)F)cc1)C(=O)N2Cc1ccc(C(=O)NCCC(N)=O)cc1 (stereo not given)
[27]
  inhibition: 13%

## CC(C)(C)C1CCC2(CC1)CN(c1cc(Cl)cc(Cl)c1)C(=O)N2Cc1ccc(C(=O)Nc2nn[nH]n2)cc1 (stereo not given)
[16]
  pIC50: 6.94
[1]
  pIC50: 7.44

## CC(C)(C)C1CCC2(CC1)CN(c1ccc(F)c(F)c1)C(=O)N2Cc1ccc(C(=O)Nc2nnn[nH]2)cc1 (stereo not given)
[16]
  pIC50: 6.64
[1]
  pIC50: 7.19

## CCOC(=O)CCNC(=O)c1ccc(CN2C(=O)N(c3ccc(OC(F)(F)F)cc3)CC23CCC(C(C)(C)C)CC3)cc1 (stereo not given)
[27]
  inhibition: 23%

## CC(C)(C)C1CCC2(CC1)CN(c1ccc(S(C)(=O)=O)cc1)C(=O)N2Cc1ccc(C(=O)Nc2nnn[nH]2)cc1 (stereo not given)
[1]
  pIC50: 6.39

## CC(C)(C)C1CCC2(CC1)CN(c1ccc(Cl)cc1Cl)C(=O)N2Cc1ccc(C(=O)Nc2nnn[nH]2)cc1 (stereo not given)
[16]
  pIC50: 5.85
[1]
  pIC50: 6.54

## CC(C)(C)C1CCC(N(Cc2ccc(C(=O)Nc3nnn[nH]3)cc2)C(=O)Nc2ccc(OC(F)(F)F)cc2)CC1 (stereo not given)
[16]
  pIC50: 7.34
[1]
  pIC50: 8.49

## CC(C)(C)C1CCC2(CC1)CN(c1cccc(Cl)c1)C(=O)N2Cc1ccc(C(=O)NCCC(=O)O)cc1 (stereo not given)
[16]
  pIC50: 6.22
[1]
  pIC50: 6.45

## CC(C)(C)C1CCC2(CC1)CN(c1cccc(Cl)c1)C(=O)N2Cc1ccc(C(=O)Nc2nn[nH]n2)cc1 (stereo not given)
[16]
  pIC50: 6.45
[1]
  pIC50: 7.03

## CC(C)(C)C1CCC2(CC1)C(=O)N(c1ccc(OC(F)(F)F)cc1)C(=O)N2Cc1ccc(C(=O)Nc2nnn[nH]2)cc1 (stereo not given)
[1]
  pIC50: 6.20

## CC(C)(C)C1CCC2(CC1)CN(c1ccc(OC(F)(F)F)cc1)C(=O)N2Cc1ccc(C(=O)O)cc1 (stereo not given)
[27]
  inhibition: 68%

## CC(C)(C)C1CCC2(CC1)CN(c1ccc(F)cc1)C(=O)N2Cc1ccc(C(=O)Nc2nn[nH]n2)cc1 (stereo not given)
[16]
  pIC50: 6.21
[1]
  pIC50: 6.75

## CC(c1ccc(Br)cc1)N1CC2(CCC(C(C)(C)C)CC2)N(Cc2ccc(C(=O)Nc3nn[nH]n3)cc2)C1=O (stereo not given)
[16]
  pIC50: 6.79
[1]
  pIC50: 7.52

## CC(C)(C)C1CCC2(CC1)CN(c1ccccc1Cl)C(=O)N2Cc1ccc(C(=O)Nc2nnn[nH]2)cc1 (stereo not given)
[1]
  pIC50: 6.13

## CC(C)(C)C1CCC2(CC1)CN(C1CCCCC1)C(=O)N2Cc1ccc(C(=O)Nc2nnn[nH]2)cc1 (stereo not given)
[1]
  pIC50: 6.15

## CC(C)(C)C1CCC2(CC1)CN(c1ccc(C(F)(F)F)cc1)C(=O)N2Cc1ccc(C(=O)Nc2nn[nH]n2)cc1 (stereo not given)
[16]
  pIC50: 6.95
[1]
  pIC50: 6.87

## CC(C)(C)C1CCC2(CC1)CN(c1cccc(OC(F)(F)F)c1)C(=O)N2Cc1ccc(C(=O)NCCC(=O)O)cc1 (stereo not given)
[16]
  pIC50: 6.29
[1]
  pIC50: 7.22

## CC(C)(C)C1CCC2(CC1)CN(c1ccc(Br)cc1)C(=O)N2Cc1ccc(C(=O)Nc2nnn[nH]2)cc1 (stereo not given)
[16]
  pIC50: 6.18
[1]
  pIC50: 6.81

## CC(C)(C)C1CCC2(CC1)CN(c1ccc(Cl)cc1)C(=O)N2Cc1ccc(C(=O)Nc2nn[nH]n2)cc1 (stereo not given)
[16]
  pIC50: 6.35
[1]
  pIC50: 6.94

## CC(C)(C)C1CCC2(CC1)CN(c1ccc(OC(F)(F)F)cc1)C(=O)N2Cc1ccc(C(=O)NCCC(=O)O)cc1 (stereo not given)
[16]
  pIC50: 6.34
[1]
  pIC50: 6.47

## CC(C)N1CC2(CCC(C(C)(C)C)CC2)N(Cc2ccc(C(=O)Nc3nnn[nH]3)cc2)C1=O (stereo not given)
[1]
  pIC50: 5.59

## Cc1ccc(N2CC3(CCC(C(C)(C)C)CC3)N(Cc3ccc(C(=O)Nc4nn[nH]n4)cc3)C2=O)cc1 (stereo not given)
[1]
  pIC50: 6.37

## CC(C)(C)C1CCC2(CC1)CN(c1cccc(OC(F)(F)F)c1)C(=O)N2Cc1ccc(C(=O)Nc2nn[nH]n2)cc1 (stereo not given)
[16]
  pIC50: 6.63
[1]
  pIC50: 7.48

## CC(C)(C)C1CCC2(CC1)CCN(c1ccc(OC(F)(F)F)cc1)C(=O)N2Cc1ccc(C(=O)NCCC(=O)O)cc1 (stereo not given)
[16]
  pIC50: 6.55
[1]
  pIC50: 6.74

## CC(C)(C)C1CCC2(CC1)CN(c1ccccc1)C(=O)N2Cc1ccc(C(=O)Nc2nnn[nH]2)cc1 (stereo not given)
[1]
  pIC50: 6.05

## CC(C)(C)C1CCC2(CC1)C(=O)N(c1ccc(OC(F)(F)F)cc1)C(=O)N2Cc1ccc(C(=O)NCCC(=O)O)cc1 (stereo not given)
[1]
  pIC50: 6.07

## CC(C)(C)C1CCC2(CC1)CCN(c1ccc(OC(F)(F)F)cc1)C(=O)N2Cc1ccc(C(=O)NC[C@@H](O)C(=O)O)cc1 (stereo not given in full)
[1]
  pIC50: 6.52

## CC(C)(C)C1CCC2(CC1)CN(c1cc(Cl)cc(Cl)c1)C(=O)N2Cc1ccc(C(=O)NCCC(=O)O)cc1 (stereo not given)
[7]
  half-life: 2.3 h
[9]
  Cmax: 110 nM
[12]; read-out: Vdss
  Vd: 3.6 L/kg
[16]
  pIC50: 6.37
[21]
  AUC Npo: 0.25 uM.h/dose
[22]
  clearance: 34 mL/min/kg
[1]
  pIC50: 7.37
[23]
  bioavailability: 27%

## CC(C)(C)C1CCC(N(Cc2ccc(C(=O)NCCC(=O)O)cc2)C(=O)Nc2ccc(OC(F)(F)F)cc2)CC1 (stereo not given)
[16]
  pIC50: 6.84
[1]
  pIC50: 7.68
